# Reference: ChEMBL document CHEMBL1128581, “Structure-activity relationships of analogues of thapsigargin modified at O-11 and O-12” (J Med Chem, 1995)
# Legend:
# [1] = Activity against [Ca2+]-ATPase in rabbit white skeletal muscle sarcoplasmic reticulum vesicles
# [2] = Activity against [Ca2+]-ATPase in rabbit white muscle sarcoplasmic reticulum vesicles
# [3] = species: Oryctolagus cuniculus; assay: Inhibition of the [Ca2+]-ATPase by the compound (5000 nM) was determined by the decrease in rate of formation of inorganic phosphate compared to control; design: scale not given: the % may be the effect or the level left
# Summary of the method: (§1)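 Leaky SR vesicles (5 μg/mL protein) from New Zealand white rabbit hind-leg muscle in pH 7.0 buffer: KCl 120 mM, MOPS 25 mM, EGTA 0.5 mM, CaCl2 0.44 mM, MgCl2 2 mM, A23187 1 μM. Compound added in DMSO (<1%), 5 min preincubation at 30 °C, then ATP 1 mM final. Pi read by malachite green at ≥8 time points; rate from slope.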
# [4] = species: Oryctolagus cuniculus; assay: Inhibition of the [Ca2+]-ATPase by coincubation of the enzyme with the Thapsigargin (activity=56.5) along with the compound at 500 nM concentration; design: scale not given: the % may be the effect or the level left
# [5] = species: Oryctolagus cuniculus; assay: Inhibition of the [Ca2+]-ATPase by the compound (100 nM) was determined by the decrease in rate of formation of inorganic phosphate compared to control; design: scale not given: the % may be the effect or the level left
# Summary of the method: as §1
# [6] = species: Oryctolagus cuniculus; assay: Inhibition of the [Ca2+]-ATPase by coincubation of the enzyme with the Thapsigargin (activity=56.5) along with the compound at 5000 nM concentration; design: scale not given: the % may be the effect or the level left
# [7] = species: Oryctolagus cuniculus; assay: Inhibition of the [Ca2+]-ATPase by the compound (500 nM) was determined by the decrease in rate of formation of inorganic phosphate compared to control; design: scale not given: the % may be the effect or the level left
# Summary of the method: as §1
# [8] = species: Oryctolagus cuniculus; assay: Inhibition of the [Ca2+]-ATPase by coincubation of the enzyme with the Thapsigargin (activity=56.5) along with the compound at 100 nM concentration; design: scale not given: the % may be the effect or the level left
# [9] = species: Oryctolagus cuniculus; assay: Inhibition of the [Ca2+]-ATPase by the compound (1 nM) was determined by the decrease in rate of formation of inorganic phosphate compared to control; design: scale not given: the % may be the effect or the level left
# Summary of the method: as §1
# [10] = species: Oryctolagus cuniculus; assay: Inhibition of the [Ca2+] - ATPase by coincubation of the enzyme with the Thapsigargin (activity=53.9) along with the compound at 1 nM concentration; design: scale not given: the % may be the effect or the level left
# [11] = species: Oryctolagus cuniculus; assay: Inhibition of the [Ca2+]-ATPase by coincubation of the enzyme with the Thapsigargin (activity=53.9) along with the compound at 20 nM concentration; design: scale not given: the % may be the effect or the level left
# [12] = species: Oryctolagus cuniculus; assay: Inhibition of the [Ca2+]-ATPase by the compound (20 nM) was determined by the decrease in rate of formation of inorganic phosphate compared to control; design: scale not given: the % may be the effect or the level left
# Summary of the method: as §1
# [13] = species: Oryctolagus cuniculus; assay: Inhibition of the [Ca2+]-ATPase by coincubation of the enzyme with the Thapsigargin (activity=53.9) along with the compound at 100 nM concentration; design: scale not given: the % may be the effect or the level left
# [14] = species: Oryctolagus cuniculus; assay: Inhibition of the [Ca2+]-ATPase by the compound (30 nM) was determined by the decrease in rate of formation of inorganic phosphate compared to control; design: scale not given: the % may be the effect or the level left
# Summary of the method: as §1
# [15] = species: Oryctolagus cuniculus; assay: Inhibition of the [Ca2+]-ATPase by coincubation of the enzyme with the Thapsigargin (activity=49.4) along with the compound at 200 nM concentration; design: scale not given: the % may be the effect or the level left
# [16] = species: Oryctolagus cuniculus; assay: Inhibition of the [Ca2+]-ATPase by coincubation of the enzyme with the Thapsigargin (activity=49.4) along with the compound at 1 nM concentration; design: scale not given: the % may be the effect or the level left
# [17] = species: Oryctolagus cuniculus; assay: Inhibition of the [Ca2+]-ATPase by the compound (200 nM) was determined by the decrease in rate of formation of inorganic phosphate compared to control; design: scale not given: the % may be the effect or the level left
# Summary of the method: as §1
# [18] = species: Oryctolagus cuniculus; assay: Inhibition of the [Ca2+]-ATPase by coincubation of the enzyme with the Thapsigargin (activity=49.4) along with the compound at 30 nM concentration; design: scale not given: the % may be the effect or the level left
# [19] = species: Oryctolagus cuniculus; assay: Inhibition of the [Ca2+]-ATPase by coincubation of the enzyme with the Thapsigargin (activity=53.3) along with the compound at 20 nM concentration; design: scale not given: the % may be the effect or the level left
# [20] = species: Oryctolagus cuniculus; assay: Inhibition of the [Ca2+]-ATPase by coincubation of the enzyme with the Thapsigargin (activity=53.3) along with the compound at 100 nM concentration; design: scale not given: the % may be the effect or the level left
# [21] = species: Oryctolagus cuniculus; assay: Inhibition of the [Ca2+]-ATPase by coincubation of the enzyme with the Thapsigargin (activity=53.3) along with the compound at 1 nM concentration; design: scale not given: the % may be the effect or the level left
# [22] = species: Oryctolagus cuniculus; assay: Inhibition of the [Ca2+]-ATPase by the compound (10000 nM) was determined by the decrease in rate of formation of inorganic phosphate compared to control; design: scale not given: the % may be the effect or the level left
# Summary of the method: as §1
# [23] = species: Oryctolagus cuniculus; assay: Inhibition of the [Ca2+]-ATPase by coincubation of the enzyme with the Thapsigargin (activity=56.7) along with the compound at 10000 nM concentration; design: scale not given: the % may be the effect or the level left
# [24] = species: Oryctolagus cuniculus; assay: Inhibition of the [Ca2+]-ATPase by coincubation of the enzyme with the Thapsigargin (activity=56.7) along with the compound at 1000 nM concentration; design: scale not given: the % may be the effect or the level left
# [25] = species: Oryctolagus cuniculus; assay: Inhibition of the [Ca2+]-ATPase by the compound (1000 nM) was determined by the decrease in rate of formation of inorganic phosphate compared to control; design: scale not given: the % may be the effect or the level left
# Summary of the method: as §1
# [26] = species: Oryctolagus cuniculus; assay: Inhibition of the [Ca2+]-ATPase by coincubation of the enzyme with the Thapsigargin (activity=56.7) along with the compound at 50000 nM concentration; design: scale not given: the % may be the effect or the level left
# [27] = species: Oryctolagus cuniculus; assay: Inhibition of the [Ca2+]-ATPase by the compound (50000 nM) was determined by the decrease in rate of formation of inorganic phosphate compared to control; design: scale not given: the % may be the effect or the level left
# Summary of the method: as §1
smiles,measurement,setting,value
C/C=C(/C)C(=O)O[C@H]1C(C)=C2[C@H]([C@@H]1OC(=O)CCCCC)[C@@](C)(OC(C)=O)C[C@H](OC(=O)CCC)[C@@]1(O)[C@H]2OC(=O)[C@@]1(C)O,IC50,[1],9.8 nM
C/C=C(/C)C(=O)O[C@H]1C(C)=C2[C@H]([C@@H]1OC(=O)CCCCC)[C@@](C)(O)C[C@H](OC(=O)CCC)[C@@]1(O)[C@H]2O[C@H]2OC(C)(C)O[C@]21C,IC50,[2],5590 nM
same,Control,[3],53.7%
same,Control,[4],49%
same,Control,[5],97%
same,Control,[6],24%
same,Control,[7],87%
same,Control,[8],52.3%
C/C=C(/C)C(=O)O[C@H]1C(C)=C2[C@H]([C@@H]1OC(=O)CCCCC)[C@@](C)(OC(C)=O)C[C@H](OC(=O)CCC)[C@@]1(O)[C@H]2O[C@H](OCC)[C@@]1(C)O,IC50,[1],11.2 nM
C/C=C(/C)C(=O)O[C@H]1C(C)=C2[C@H]([C@@H]1OC(=O)CCCCC)[C@@](C)(OC(C)=O)C[C@H](OC(=O)CCC)[C@@]1(O)[C@H]2O[C@H]2OC(C)(C)O[C@]21C,Control,[9],100%
same,Control,[10],55.7%
same,Control,[11],49.3%
same,IC50,[1],157 nM
same,Control,[5],66.6%
same,Control,[12],81.2%
same,Control,[13],34.7%
C/C=C(/C)C(=O)O[C@H]1C(C)=C2[C@H]([C@@H]1OC(=O)CCCCC)[C@@](C)(OC(C)=O)C[C@H](OC(=O)CCC)[C@@]1(O)[C@H]2O[C@H]2O[C@H](OCC)O[C@]21C,IC50,[1],24.1 nM
C/C=C(/C)C(=O)O[C@H]1C(C)=C2[C@H]([C@@H]1OC(=O)CCCCC)[C@@](C)(OC(C)=O)C[C@H](OC(=O)CCC)[C@@]1(O)[C@H]2O[C@@H](O)[C@@]1(C)O.C/C=C(/C)C(=O)O[C@H]1C(C)=C2[C@H]([C@@H]1OC(=O)CCCCC)[C@@](C)(OC(C)=O)C[C@H](OC(=O)CCC)[C@@]1(O)[C@H]2O[C@H](O)[C@@]1(C)O,IC50,[1],15.6 nM
C/C=C(/C)C(=O)O[C@H]1C(C)=C2[C@H]([C@@H]1OC(=O)CCCCC)[C@@](C)(OC(C)=O)C[C@H](OC(=O)CCC)[C@@]1(O)[C@H]2O[C@@H](OC(C)=O)[C@@]1(C)O,IC50,[1],18.4 nM
C/C=C(/C)C(=O)O[C@H]1C(C)=C2[C@H]([C@@H]1OC(=O)CCCCCCC)[C@@](C)(O)C[C@H](OC(=O)CCCCCCC)[C@@]1(O)[C@H]2OC(O)[C@@]1(C)O (some centres not stated),Control,[14],68.9%
same,Control,[9],98.4%
same,IC50,[1],120 nM
same,Control,[15],16.2%
same,Control,[16],51.1%
same,Control,[17],21.9%
same,Control,[18],34.6%
C/C=C(/C)C(=O)O[C@H]1C(C)=C2[C@H]([C@@H]1OC(=O)CCCCC)[C@@](C)(OC(C)=O)C[C@H](OC(=O)CCC)[C@@]1(O)[C@H]2O[C@H]2O[C@@H](OCC)O[C@]21C,Control,[9],101%
same,Control,[19],41.6%
same,IC50,[1],388 nM
same,Control,[5],78.6%
same,Control,[12],98.4%
same,Control,[20],36.8%
same,Control,[21],52.5%
C/C=C(/C)C(=O)O[C@H]1C(C)=C2[C@H]([C@@H]1OC(=O)CCCCC)[C@@](C)(OC(C)=O)C[C@H](OC(=O)CCC)[C@@]1(O)[C@H]2O[C@H]2O[C@]21C,IC50,[1],51.7 nM
C/C=C(/C)C(=O)O[C@H]1C(C)=C2[C@H]([C@@H]1O)[C@@](C)(O)C[C@H](OC(=O)CCC)[C@@]1(O)[C@H]2O[C@H]2OC(C)(C)O[C@]21C,IC50,[2],60600 nM
same,Control,[22],82.6%
same,Control,[23],43.5%
same,Control,[24],53.8%
same,Control,[25],98.6%
same,Control,[26],25.1%
same,Control,[27],50.9%
C/C=C(/C)C(=O)O[C@H]1C(C)=C2[C@H]([C@@H]1OC(=O)CCCCCCC)[C@@](C)(OC(C)=O)C[C@H](OC(=O)CCC)[C@@]1(O)[C@H]2OC(=O)[C@@]1(C)O [THAPSIGARGIN],IC50,[1],9.6 nM
